Reference: BindingDB's records for doi:10.1016/j.bmcl.2019.08.010 (Stanford University, 2019)

Target: T1, Uridine-cytidine kinase 2 (Homo sapiens, UniProt Q9BZX2)
T1 sequence (Q9BZX2 whole entry): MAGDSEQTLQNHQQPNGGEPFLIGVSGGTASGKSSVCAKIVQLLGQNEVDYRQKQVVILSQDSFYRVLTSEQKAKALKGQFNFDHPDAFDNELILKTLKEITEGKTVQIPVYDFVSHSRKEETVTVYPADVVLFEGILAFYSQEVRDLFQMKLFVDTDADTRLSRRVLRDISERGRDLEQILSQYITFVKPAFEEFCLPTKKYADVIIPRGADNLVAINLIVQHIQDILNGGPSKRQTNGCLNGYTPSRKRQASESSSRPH
Test: Inhibition of C-terminally His6-tagged human UCK2 expressed in Escherichia coli BL21(DE3) cells incubated for 15 mins before ATP addition and measured after 60 mins by ADP-Glo kinase assay
Outline: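 His6-tagged UCK2 (C-terminal tag), purified by Ni-NTA then ion exchange; UCK2 phosphorylates uridine with ATP and ADP-Glo measures the ADP formed, after depleting leftover ATP, as luciferase luminescence. Run in 1536-well format with 0.5 mg/mL BSA, DMSO up to 3%. Primary screen at 33 μM with hit cut-off of 3 SD of the negative control. Confirmation used 8 half-log concentrations, 0.05–167 µM.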

Structure (SMILES): Cc1ccccc1NC(=O)CSCn1[nH]nc2c(=O)nc(Cc3ccc(F)cc3)nc1-2
- IC50: 137 µM
